Data set [1] has as its target Histamine H2 receptor (Cavia porcellus) (UniProt P47747). The data set is described as follows: Evaluated in vitro for histamine H2 receptor antagonist activity by using histamine-stimulated chronotropic response of the guinea pig atrium. The data set is classed as functional, tissue-based. Conditions: Cardiac atrium. An outline of the steps:
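A cumulative histamine concentration–response curve (rate) was then repeated with successive antagonist concentrations, each pre-incubated 30 min. Dose ratios compared histamine concentrations giving half-maximal stimulation with and without antagonist.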

A further data set deals with Rattus norvegicus. The data set is described as follows: Compound was evaluated in vivo for the gastric antisecretory activity in the lumen perfused stomach of the anesthetized rat after iv administration. The data set is classed as functional. An outline of the steps: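 Male Sprague–Dawley rats (250 g) were anesthetized with urethane (1 g/kg) and given a lumen-perfused stomach preparation. Acid secretion was driven by constant i.v. histamine infusion [1 mg/(kg h)]. ED50 was taken from the regression line of percent inhibition of acid output.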

The nature of data set [2]: Compound was evaluated for the ionization constant (pKa) by using potentiometric titration (ionization of end group). In kind it is physicochemical. An outline of the steps: (§1)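 Potentiometric titration of the hydrochloride salt with water as solvent.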
Data set [3] in a line: Compound was evaluated for the ionization constant (pKa) by using potentiometric titration (ionization of imidazole group). In kind it is physicochemical. An outline of the steps: as §1

As usually defined, the Kb is the affinity of an antagonist, worked out from how it opposes an agonist. A high value points to a less potent antagonist. For orientation: ED50 means the midpoint of the dose-response relation. Read a low ED50 as an effect at a small dose. The term pKa denotes the pH at which an ionisable group is half protonated. Higher therefore signals a group that holds its proton tightly.

Molecules are shown by their SMILES.

Chain of Histamine H2 receptor (Cavia porcellus) (P47747 whole entry): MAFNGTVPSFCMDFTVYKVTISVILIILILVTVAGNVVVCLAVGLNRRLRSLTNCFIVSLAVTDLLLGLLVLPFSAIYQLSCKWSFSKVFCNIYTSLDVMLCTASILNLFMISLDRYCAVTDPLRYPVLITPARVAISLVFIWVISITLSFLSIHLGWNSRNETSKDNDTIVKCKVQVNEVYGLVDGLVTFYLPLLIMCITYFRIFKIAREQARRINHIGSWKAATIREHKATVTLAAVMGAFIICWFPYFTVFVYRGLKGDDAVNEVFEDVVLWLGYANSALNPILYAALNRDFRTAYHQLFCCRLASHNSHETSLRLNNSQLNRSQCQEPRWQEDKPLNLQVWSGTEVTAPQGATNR

On to `C/N=C\Nc1ccc(-c2c[nH]cn2)cc1.Cl`, for which the Kb in data set [1] turned out to be 1200 nM. In the data set with Rattus norvegicus, the 50% effect level (ED50) was put at a dose of 1.1 mg/kg.

`Cl.N=C(N)Nc1cccc(-c2c[nH]cn2)c1` came in with a Kb in data set [1] of 5500 nM. The same compound yielded an ED50 with Rattus norvegicus of 3.2 mg/kg.

`CC(C)/N=C/Nc1ccc(-c2c[nH]cn2)cc1.Cl`: the pKa came out at 8.88 in data set [2] and 5.58 in data set [3]. Also, the Kb in data set [1] is 24 nM. For the same compound, the ED50 in the data set with Rattus norvegicus amounted to 0.019 mg/kg.

Compound `CC/N=C/Nc1ccc(-c2c[nH]cn2)cc1.Cl` gave a Kb in data set [1] of 19 nM. Also, the ED50 in the data set with Rattus norvegicus was 0.02 mg/kg.

In the case of `C/N=C(/N)Nc1cccc(-c2c[nH]cn2)c1.Cl`, the Kb in data set [1] was 4400 nM. In addition, in the data set with Rattus norvegicus, it took a dose of 3.6 mg/kg to reach the 50% effect level (ED50).

In the data set on Rattus norvegicus, `CC(C)(C)/N=C/Nc1ccc(-c2c[nH]cn2)cc1.O=S(=O)(O)O` returned an ED50 of 0.017 mg/kg.

`Cl.N=C(N)c1cccc(-c2c[nH]cn2)c1` gave a Kb in data set [1] of 7200 nM. Moreover, the 50% effect level in the data set with Rattus norvegicus (ED50) was put at a dose of 10 mg/kg.

`CNC(=N)c1cccc(-c2c[nH]cn2)c1.Cl` had a Kb in data set [1] of 8700 nM. The ED50 in the data set with Rattus norvegicus stood at 3.5 mg/kg.

Take `NCCc1c[nH]cn1` [HISTAMINE]: the pKa came to 9.81 in data set [2] and 6.07 in data set [3].

In data set [1], `CC(C)C/N=C/Nc1ccc(-c2c[nH]cn2)cc1.Cl` had a Kb of 69 nM. Moreover, the 50% effect level with Rattus norvegicus (ED50) was put at a dose of 0.026 mg/kg.

For the compound `CN/C(=N\CCSCc1nc[nH]c1C)NC#N` [CIMETIDINE], the pKa in data set [2] was -0.4. Moreover, the 50% effect level in the data set with Rattus norvegicus (ED50) was put at a dose of 0.56 mg/kg.

In turn, `C=CC/N=C/Nc1ccc(-c2c[nH]cn2)cc1.O=C(O)/C=C/C(=O)O` registered a Kb in data set [1] of 13 nM. This compound also gave an ED50 in the data set on Rattus norvegicus of 0.024 mg/kg.

In data set [1], `CCC/N=C/Nc1ccc(-c2c[nH]cn2)cc1.Cl` showed a Kb of 32 nM. In addition, the ED50 in the data set on Rattus norvegicus was found to be 0.011 mg/kg.

These data come from ChEMBL document CHEMBL1122591, “(Imidazolylphenyl)formamidines. A structurally novel class of potent histamine H2 receptor antagonists” (J Med Chem, 1984).
